Data published in PMC3963460 (Synthesis, 2013).

Molecular target: PKC rat-brain isozyme mixture
Assay: Protein kinase C isozyme mixture competitive binding assay with
Conditions: read-out: Kd of (^3H)PDBu; measured under these assay conditions
In short: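 Rat-brain PKC isozyme mixture in Tris-HCl pH 7.4 buffer with KCl, CaCl2 and BSA, plus phosphatidylserine vesicles; (3H)PDBu added in DMSO. Triplicate vials incubated at 37 °C for 90 min, then 15 min on ice. Nonspecific binding from an unlabelled analogue at 5 μM assay concentration. Filtered through poly(ethyleneamine)-soaked filters, washed with ice-cold 20 mM Tris pH 7.4, scintillation-counted.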

`CCCC(=O)OC1C(C)C2(O)C(C=C(CO)CC3(O)C(=O)C(C)=CC32)C2C(C)(C)C12OC(=O)CCC` (stereo not shown) [(^3H)PDBu, (^3H)phorbol dibutyrate] was tested, and the Kd was 1.55 nM.
